Results: ChEMBL document CHEMBL1156534, “Hemopressin is an inverse agonist of CB1 cannabinoid receptors” (Proc Natl Acad Sci U S A, 2007)

Columns and labels:
Assay type in all cases: functional, cell-based
[1] = molecular target: T1, Alpha-2A adrenergic receptor (Homo sapiens) (UniProt P08913); assay: Antagonist activity at alpha2A adrenergic receptor expressed in HEK293 cells assessed as blockade of secreted alkaline phosphatase activity at 1 uM after 6 hrs relative to control
T1 sequence (whole entry): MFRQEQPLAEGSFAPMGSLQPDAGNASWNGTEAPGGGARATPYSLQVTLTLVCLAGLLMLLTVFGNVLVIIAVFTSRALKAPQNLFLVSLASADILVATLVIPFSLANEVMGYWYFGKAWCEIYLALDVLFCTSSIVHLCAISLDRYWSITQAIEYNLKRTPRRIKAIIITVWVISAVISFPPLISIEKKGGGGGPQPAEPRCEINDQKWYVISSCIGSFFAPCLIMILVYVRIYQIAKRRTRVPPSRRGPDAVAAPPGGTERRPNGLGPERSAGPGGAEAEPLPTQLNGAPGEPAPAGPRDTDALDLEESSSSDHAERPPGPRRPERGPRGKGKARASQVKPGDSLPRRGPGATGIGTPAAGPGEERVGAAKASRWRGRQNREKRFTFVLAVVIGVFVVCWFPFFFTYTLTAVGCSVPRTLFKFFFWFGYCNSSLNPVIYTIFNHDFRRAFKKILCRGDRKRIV
Summary of the method: (§1)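 HEK-293 cells transiently co-transfected with pCRE-SeAP and a Flag-tagged receptor, 30,000 cells/well on poly-L-lysine. They were serum-starved 16–18 h, then exposed 6 h in serum-free medium to 10 μM forskolin (omitted for β2) plus the receptor agonist (100 nM), with or without peptide (1 μM). Heat-treated supernatant SeAP was read by CSPD chemiluminescence. Mean ± SEM, n = 6.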

[2] = molecular target: Mu-type opioid receptor (Homo sapiens) (UniProt P35372); assay: Antagonist activity at mu opioid receptor expressed in HEK293 cells assessed as blockade of secreted alkaline phosphatase activity at 1 uM after 6 hrs relative to control; summary of the method: as §1
[3] = molecular target: Cannabinoid receptor 2 (Homo sapiens) (UniProt P34972); assay: Antagonist activity at CB2 receptor expressed in HEK293 cells assessed as blockade of secreted alkaline phosphatase activity at 1 uM after 6 hrs relative to control
Summary of the method: (§2)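 HEK-293 cells transfected with 5 μg pCRE-SeAP plus 1 μg Flag-tagged CB₁ or CB₂ receptor, 30,000 cells/well, serum-starved 16–18 h. Stimulated 6 h in serum-free medium with 10 μM forskolin and 100 nM agonist, without or with 1 μM test peptide. Supernatant diluted in pH 7.2 buffer, heated 65°C 20 min, then CSPD chemiluminescence read. Mean ± SEM, n = 6.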

[4] = molecular target: Delta-type opioid receptor (Homo sapiens) (UniProt P41143); assay: Antagonist activity at delta opioid receptor expressed in HEK293 cells assessed as blockade of secreted alkaline phosphatase activity at 1 uM after 6 hrs relative to control; summary of the method: as §1
[5] = molecular target: Beta-2 adrenergic receptor (Homo sapiens) (UniProt P07550); assay: Antagonist activity at beta2 adrenergic receptor expressed in HEK293 cells assessed as blockade of secreted alkaline phosphatase activity at 1 uM after 6 hrs relative to control; summary of the method: as §1
[6] = molecular target: Cannabinoid receptor 1 (Homo sapiens) (UniProt P21554); assay: Antagonist activity at CB1 receptor expressed in HEK293 cells assessed as blockade of secreted alkaline phosphatase activity at 1 uM after 6 hrs relative to control; summary of the method: as §2
Chain of Cannabinoid receptor 1 (Homo sapiens) (P21554 whole entry): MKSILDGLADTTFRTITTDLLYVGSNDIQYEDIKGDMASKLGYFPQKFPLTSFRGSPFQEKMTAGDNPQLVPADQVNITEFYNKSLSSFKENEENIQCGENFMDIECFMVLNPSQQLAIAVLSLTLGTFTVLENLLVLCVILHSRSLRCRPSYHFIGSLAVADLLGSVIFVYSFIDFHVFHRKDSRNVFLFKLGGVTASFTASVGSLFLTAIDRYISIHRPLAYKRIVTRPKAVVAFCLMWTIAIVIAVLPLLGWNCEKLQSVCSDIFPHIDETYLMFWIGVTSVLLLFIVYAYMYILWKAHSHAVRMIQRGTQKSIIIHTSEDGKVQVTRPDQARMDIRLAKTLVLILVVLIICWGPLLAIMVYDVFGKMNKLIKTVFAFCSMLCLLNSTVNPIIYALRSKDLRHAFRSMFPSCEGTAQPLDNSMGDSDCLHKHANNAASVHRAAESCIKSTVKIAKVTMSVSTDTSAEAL

Chain of Cannabinoid receptor 2 (Homo sapiens) (P34972 whole entry): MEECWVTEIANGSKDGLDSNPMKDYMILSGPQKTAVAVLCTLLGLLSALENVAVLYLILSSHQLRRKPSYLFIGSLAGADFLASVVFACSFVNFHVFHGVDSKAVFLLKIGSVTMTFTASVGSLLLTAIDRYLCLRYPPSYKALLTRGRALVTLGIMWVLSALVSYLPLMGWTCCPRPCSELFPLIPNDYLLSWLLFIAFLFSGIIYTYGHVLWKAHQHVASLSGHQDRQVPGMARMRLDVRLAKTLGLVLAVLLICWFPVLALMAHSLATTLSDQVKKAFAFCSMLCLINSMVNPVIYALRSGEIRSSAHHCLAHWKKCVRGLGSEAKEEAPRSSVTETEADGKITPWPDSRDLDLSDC
Chain of Beta-2 adrenergic receptor (Homo sapiens) (P07550 whole entry, looked up): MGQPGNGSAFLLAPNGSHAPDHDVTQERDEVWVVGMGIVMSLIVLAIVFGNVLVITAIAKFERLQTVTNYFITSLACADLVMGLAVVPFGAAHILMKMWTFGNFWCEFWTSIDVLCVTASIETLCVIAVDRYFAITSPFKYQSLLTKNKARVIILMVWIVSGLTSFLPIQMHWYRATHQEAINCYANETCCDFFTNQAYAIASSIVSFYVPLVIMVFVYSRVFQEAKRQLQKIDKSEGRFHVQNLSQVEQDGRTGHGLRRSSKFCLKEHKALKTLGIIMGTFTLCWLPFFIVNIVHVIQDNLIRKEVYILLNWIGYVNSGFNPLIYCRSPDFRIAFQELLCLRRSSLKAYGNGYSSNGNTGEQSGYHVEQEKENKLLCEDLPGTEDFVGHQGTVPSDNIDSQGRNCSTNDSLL
Chain of Delta-type opioid receptor (Homo sapiens) (P41143 whole entry): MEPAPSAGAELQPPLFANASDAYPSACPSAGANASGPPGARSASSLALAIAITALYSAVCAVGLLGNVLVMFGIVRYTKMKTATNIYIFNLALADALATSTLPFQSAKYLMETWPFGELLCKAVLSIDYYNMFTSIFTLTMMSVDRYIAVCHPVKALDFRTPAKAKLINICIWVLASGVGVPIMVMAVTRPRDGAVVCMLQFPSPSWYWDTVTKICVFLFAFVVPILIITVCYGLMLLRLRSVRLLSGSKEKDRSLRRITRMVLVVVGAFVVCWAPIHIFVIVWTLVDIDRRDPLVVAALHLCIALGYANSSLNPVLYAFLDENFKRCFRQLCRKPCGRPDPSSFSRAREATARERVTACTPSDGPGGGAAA
Chain of Mu-type opioid receptor (Homo sapiens) (P35372 whole entry): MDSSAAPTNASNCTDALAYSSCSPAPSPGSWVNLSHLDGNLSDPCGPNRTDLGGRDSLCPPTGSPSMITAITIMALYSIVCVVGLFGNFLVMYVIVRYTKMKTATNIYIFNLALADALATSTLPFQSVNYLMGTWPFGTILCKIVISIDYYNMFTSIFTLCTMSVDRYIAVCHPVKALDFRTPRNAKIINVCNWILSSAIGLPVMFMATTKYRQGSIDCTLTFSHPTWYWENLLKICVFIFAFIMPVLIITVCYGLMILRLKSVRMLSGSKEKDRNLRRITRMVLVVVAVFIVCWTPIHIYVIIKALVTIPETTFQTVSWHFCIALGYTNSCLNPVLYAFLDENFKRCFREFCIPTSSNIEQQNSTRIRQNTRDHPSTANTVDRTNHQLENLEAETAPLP

## CC(C)NCC(O)c1ccc(O)c(O)c1 (stereo unspecified)
[1]
  Activity: 1.26

## Clc1cccc(Cl)c1NC1=NCCN1
[2]
  Activity: 0.59

## CC(C)[C@H](NC(=O)[C@H](CCC(=O)O)NC(=O)[C@H](Cc1ccccc1)NC(=O)[C@H](C)NC(=O)[C@@H](N)Cc1ccc(O)cc1)C(=O)N[C@H](C(=O)NCC(=O)O)C(C)C
[3]
  Activity: 0.64

## CC[C@H](C)[C@H](NC(=O)[C@H](Cc1ccc(O)cc1)NC(=O)[C@@H](NC(=O)[C@H](CCCNC(=N)N)NC(=O)[C@@H](N)CC(=O)O)C(C)C)C(=O)N[C@@H](Cc1cnc[nH]1)C(=O)N1CCC[C@H]1C(=O)N[C@@H](Cc1ccccc1)C(=O)O
[4]
  Activity: 1.03
[5]
  Activity: 0.76

## C[C@@H](NC(=O)[C@@H](N)Cc1ccc(O)cc1)C(=O)NCC(=O)N(C)[C@@H](Cc1ccccc1)C(=O)NCCO
[6]
  Activity: 0.68
